Compounds with a hit are over-represented: about 1.9% of the library has one in this group of screens.
ZTA DNA inh: blocks Epstein-Barr virus ZTA, an EBNA-1 counter-screen; actives 0.15% (n = 320,000); ZTA-DNA binding, fluorescence polarization; inhibition, % at 11 µM; AID 2234; in the data active means inhibition above about 33%
Target sequence (P03206 whole entry, looked up): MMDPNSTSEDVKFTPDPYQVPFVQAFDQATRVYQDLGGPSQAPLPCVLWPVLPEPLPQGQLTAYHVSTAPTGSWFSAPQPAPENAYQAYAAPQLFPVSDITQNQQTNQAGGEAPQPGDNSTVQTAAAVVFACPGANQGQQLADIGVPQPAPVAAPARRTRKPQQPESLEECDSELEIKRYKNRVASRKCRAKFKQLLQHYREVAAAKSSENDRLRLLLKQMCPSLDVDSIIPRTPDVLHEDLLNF
EBNA-1 inh: EBNA-1 DNA-binding inhibitors, primary screen, biochemical, fluorescence polarization | inhibition, % at 14.8 µM | actives 0.34% (n = 300,000) | AID 1950, 2009; in the data active means inhibition above about 28%
PP1 counter: PP1-alpha phosphatase inhibitors, primary screen, counter-screen for PP5 inhibitor project, biochemical, fluorescence, OMFP substrate, single point; Serine/threonine-protein phosphatase PP1-alpha catalytic subunit (Homo sapiens), P62136; purified PP1alpha; inhibition, % at 6.7 µM; actives 0.9% (n = 320,000); AID 2235, 2010;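 active means inhibition above the mean inhibition of all tested compounds plus 3 SD, computed separately for each screening campaign, cut at about 15% in these data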
Target sequence (P62136 whole entry, looked up): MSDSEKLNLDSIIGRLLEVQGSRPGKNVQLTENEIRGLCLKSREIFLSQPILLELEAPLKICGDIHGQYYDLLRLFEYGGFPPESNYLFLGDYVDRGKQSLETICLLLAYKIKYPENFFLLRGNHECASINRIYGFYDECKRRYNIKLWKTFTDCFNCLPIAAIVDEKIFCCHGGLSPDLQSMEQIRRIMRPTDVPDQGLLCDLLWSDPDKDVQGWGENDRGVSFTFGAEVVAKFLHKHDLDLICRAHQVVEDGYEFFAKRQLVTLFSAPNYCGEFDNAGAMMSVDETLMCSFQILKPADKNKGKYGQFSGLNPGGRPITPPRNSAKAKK
NS3 helicase inh: inhibitors of HCV NS3 helicase, primary screen, biochemical, Cy5 molecular beacon fluorescence | inhibition, % at 10.9 µM | NS3 helicase DNA unwinding | Hepatitis C virus NS3 helicase | actives 0.56% (n = 290,000);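 active means inhibition above the mean of all tested compounds plus 3 SD, set per campaign, cut at about 35% in these data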;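 further: 0% = DMSO wells and 100% = thioflavine S control wells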
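Test system: hepatitis C virus NS3 helicase domain fragment enzyme. Also added: annealed dual-labelled DNA beacon duplex, ATP-started. Timing: 60 min unwinding reaction at 25 °C after ATP addition. Technique: Cy5 fluorescence. Measure: % inhibition of unwinding.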
core dimer inh: inhibitors of HCV core protein dimerization, primary screen, biochemical, TR-FRET, high-throughput | actives 0.33% (n = 300,000) | inhibition, % at 5 µM | AID 1899, 2009 | TR-FRET GST/Flag-core106 dimerization, 1536-well;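 active means inhibition above the mean of all tested compounds plus 3 SD, set per screening campaign, cut at about 45% in these data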
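Assay system: GST-tagged and Flag-tagged HCV core protein residues 1-106 / Times: compound-protein-antibody incubation 4 h at 22.5 °C / Signal: time-resolved FRET, ex 340 nm, em 617 and 671 nm / Evaluation: % inhibition based on acceptor/donor emission ratio / Benchmarks: wells lacking GST-core106 and wells with excess unlabelled core106 / Repeats: singlicate, one well per compound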
PP1 confirm: PP1 phosphatase inhibitors, confirmation, biochemical, fluorescence, OMFP substrate, triplicate. shares compounds with PP1 counter. purified PP1alpha. inhibition, % at 6.7 µM. actives 52% (n = 1,900);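 active means mean PP1 inhibition above a set limit taken from the earlier primary screen, cut at about 15% in these data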
PP5 inh counter: PP5 phosphatase inhibition by PP1 hits, confirmation, counter-screen for PP1 inhibitor project, biochemical, fluorescence, triplicate; shares compounds with PP1 counter; purified PP5c, OMFP fluorescence; inhibition, % at 6.7 µM; actives 4% (n = 1,900); AID 2360, 2010;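 active means mean PP5 inhibition over triplicate wells above about 9.5% taken from the earlier PP1 screen, limit read from the data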
* hit, by the source's call; x = no result shown.

SMILES	ZTA DNA inh	EBNA-1 inh	PP1 counter	NS3 helicase inh	core dimer inh	PP1 confirm	PP5 inh counter
O=C(Nc1ccccc1C(=O)N1CCCCC1)c1ccccc1C(F)(F)F	-18	-7	1	-1	-6	x	x
COc1ccccc1Sc1nc(-c2ccccn2)ncc1OC	-5	-15	44*	14	4	46*	-6
CC1CCc2c(sc(NC(=O)C(=O)NCc3ccco3)c2C#N)C1 (stereo not given)	-17	1	20*	-2	-1	21*	-3
COc1ccc(S(=O)(=O)N2CCCC2CNC(=O)C(=O)NCc2ccccc2)cc1 (stereo not given)	6	7	33*	x	6	-5	-5
CCC1Oc2ccccc2N(CC(=O)NCCCN2CCN(c3ccc(OC)cc3)CC2)C1=O (stereo not given)	1	6	-2	-18	7	x	x
Cc1ccc(S(=O)(=O)Nc2ccc(-c3ccc4nncn4n3)cc2)cc1	-18	-11	0	x	-7	x	x
Cc1ccccc1OCCC(=O)OCC(=O)NCCc1ccccc1	-13	-4	-4	x	4	x	x
COc1cccc(C2/C(=C(/O)c3ccccc3)C(=O)C(=O)N2Cc2ccco2)c1 (stereo not given)	5	1	1	19	8	x	x
O=C(CCN1C(=O)/C(=C/c2ccccc2Cl)SC1=S)NC1C=CS(=O)(=O)C1 (stereo not given)	5	-9	24*	-4	8	24*	-1
Cc1cccc(CC(C)NC(=O)c2oc3c(F)cccc3c2C)n1 (stereo not given)	3	-13	-1	-1	2	x	x
O=[N+]([O-])c1cccc(/C=C/c2ccc3cccc(O)c3n2)c1	-5	14	25*	-2	-6	21*	-7
O=C(NC1CCCC1)c1ccc2nc[nH]c2c1	-23	-6	1	-5	-2	x	x
NS(=O)(=O)c1ccc(CNC(=O)c2cccnc2Cl)cc1	9	-3	3	3	-2	x	x
CCCCC(=O)NC(c1ccc(C(C)C)cc1)c1ccc2cccnc2c1O (stereo not given)	-4	1	23*	24	12	21*	-7
O=C(NCC1CCN(Cc2ccc(F)cc2)CC1)Nc1cc(F)ccc1F	3	-14	2	29	-2	x	x
O=C(CSc1nnc2c(n1)[nH]c1ccccc12)NCc1ccccc1F	1	4	23*	-18	2	-2	-6
Cc1ccccc1C1C(C#N)=C2N=C(N)c3c(sc4c3CCCCC4)N2C2=C1C(=O)CCC2 (stereo not given)	-4	9	25*	12	32	18*	9
COc1cnc(-c2ccccn2)nc1Oc1ccc(Cl)cc1	2	-8	58*	2	4	39*	-1
Cc1ccc(NC(=O)/C(=C\c2cccc([N+](=O)[O-])c2)NC(=O)c2cccs2)cc1	20	9	24*	-10	17	18*	-4
COC(=O)c1ccccc1NC(=O)c1ccc(COc2cccc3ccccc23)o1	-11	-3	25*	15	5	19*	-1
O=C(CCc1c[nH]c2ccccc12)NCCc1ccc(O)cc1	-9	-2	1	-4	-11	x	x
CCOC(=O)c1sc(N2C(=O)C(O)=C(C(=O)c3ccco3)C2c2ccco2)nc1C (stereo not given)	14	2	18*	13	-3	13	-1
CC(C)(C)/C(O)=C(/C#N)c1nc2ccccc2[nH]1	6	5	3	-1	-4	x	x
Cc1ccc2nc(-c3sc4nc(C)cc(C)c4c3N)[nH]c2c1	5	-6	2	18	-20	x	x
C/C=C/C=C\C(=O)Nc1cccc(C2=NOC3(C2)C[C@H](C(N)=O)N(C(=O)CC#N)C3)c1 (stereo not given in full)	0	0	19*	x	28	1	-3
SMILES	ZTA DNA inh	EBNA-1 inh	PP1 counter	NS3 helicase inh	core dimer inh	PP1 confirm	PP5 inh counter
CN(C)CCNC(=O)Cn1ccc2cc(S(=O)(=O)N3CCCCC3)ccc21	-13	-4	-2	-11	-3	x	x
Cc1cccc(N=Nc2ccc(O)c3ncccc23)c1	11	5	29*	-4	0	29*	-1
COc1ccc(-c2nc3c(c(=O)[nH]c(=O)n3Cc3ccccc3)n2C)cc1	1	-3	-5	-1	2	x	x
Cn1c(=O)c2sccc2n(Cc2ccccc2)c1=O	4	2	-4	-4	-2	x	x
COc1cccc(C(C(=O)NC2CCCC2)N(C(=O)c2ccco2)c2ccc(NC(C)=O)cc2)c1OC (stereo not given)	-2	-12	-9	18	-15	x	x
O=C(O)c1cc(N=Nc2c(O)ccc3ccccc23)cc(C(=O)O)c1	x	x	x	8	x	x	x
CCc1ccc(NC(=O)C/C(C)=N/NC(=O)COc2ccc(C)cc2Br)cc1	-13	-8	3	22	-1	x	x
Cc1cc(-c2csc(NC(=O)c3ccc(=O)[nH]c3)n2)c(C)n1Cc1ccco1	-14	-1	45*	20	49*	34*	-1
Cc1ccc(NCc2ccc(O)c3ncccc23)cc1	2	-2	4	2	1	x	x
O=c1[nH]c(CSc2nnc(Nc3ccccc3)s2)nc2ccccc12	9	9	28*	-1	6	18*	-3
Cc1cccc(NC(=O)Cn2c(O)c(N=NC(=O)c3ccccc3O)c3ccccc32)c1	-13	14	35*	-3	6	27*	-1
CCOC(=O)c1c(NC(=O)COC(=O)c2ccc(NC(=O)CC#N)cc2)sc(C(=O)NC)c1C	10	x	20*	x	x	11	-4
CCOC(=O)Cn1nc(NC(=O)c2ccc3c(c2)OCO3)cc1C	0	5	2	0	2	x	x

Screening results: PubChem, The Scripps Research Institute Molecular Screening Center
